We go through 98 compounds from ChEMBL document CHEMBL4513216, “Probing the Open Global Health Chemical Diversity Library for Multistage-Active Starting Points for Next-Generation Antimalarials” (ACS Infect Dis, 2020).

The structures appear in SMILES notation.

The data set can be described thus: Toxicity liver stage against HepG2, at 10uM. The class given is cell-based. Set-up: test concentration 10 uM, cell line HepG2-A16-CD81EGFP. The note with it: human, HepG2-A16-CD81EGFP cells; read-out: INHIBITION
The essentials: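 Uninfected HepG2-A16-CD81EGFP cells, 3 × 10^3 per well, 1536-well, plated on prespotted compound at 10 μM final, parasite-free screening media added to match infected plates; puromycin 10 μM positive, DMSO 0.5% negative; run in parallel with 48 h PbLuc assay at 37 °C, 5% CO2; viability by CellTiter-Glo luminescence, normalized to controls.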
Regarding `CCNC(=O)NC[C@H]1COCc2nc3cc(OC)ccc3n21`, the cytotoxicity at 10 µM was -2.3%. For the compound `Cc1ccn(CCC(=O)NCCc2ccco2)n1`, the cytotoxicity at 10 µM is -4.81%. Take `O=C1COc2ccc(S(=O)(=O)NCCC3=CCCCC3)cc2N1`: the cytotoxicity at 10 µM turned out to be 5.42%. To `Cc1cccc(NC(=O)Nc2c[nH]c(=O)[nH]c2=O)c1C` belongs 8.2%; to `Cc1ccc2c(c1)C(=O)CC1(CCN(Cc3ccccc3)CC1)O2`, 2.81%; to `COc1ccc2c(c1)[nH]c1c(N(C)CC3OCCO3)ncnc12`, 18.2%. Regarding `COc1ccc(N2CCN(C(=O)c3cc(=O)c(OC)c[nH]3)CC2)cc1`, the cytotoxicity at 10 µM was -0.244%. To `O=C(Cc1cccc(F)c1)N1CCc2ncnc(N3CCCC3)c2CC1` belongs -4.9%; to `CN1CC[C@]2(CN(C(=O)c3ccc[nH]3)C[C@H]2c2ccccc2)C1=O`, 11.6%. In the case of `CN(C)c1ncnc2c1CCN(c1cccc(F)c1)CC2` it was 18.5%. To `CCOCc1ncn2c1CN(S(=O)(=O)c1cccc(C)c1)CC2` belongs -1.33%; to `CCc1c(C)n(C)c2nc3ccccc3n2c1=O`, 5.94%; to `O=C(Cn1cc(-c2ccccc2)ncc1=O)Nc1nccs1`, -4.83%. Consider `Cc1ccc2nc(C3CCN(CCO)CC3)nn2c1`, for which the cytotoxicity at 10 µM was -1.23%.

As for `O=C(NCC1OCCc2cn(CC3CC3)nc21)c1ccsc1` (stereo not drawn), the cytotoxicity at 10 µM came out at 6.69%.

As for `CCn1ccc(-c2nnc(SCC(=O)NCC(C)C)n2CC)n1`, the cytotoxicity at 10 µM is 5.44%.

Take `O=C(NCc1ccccc1Cl)c1[nH]nc2c1CS(=O)(=O)CC2`: the cytotoxicity at 10 µM was -0.908%. In the case of `COc1ccc(Nc2nc3c(C)nn(C)c3c(=O)n2C)c(OC)c1` it was -6.89%. Take `O=C(CN1CCC2(CC1)NC(=O)c1cc(Br)ccc1N2)NC1CC1`: the cytotoxicity at 10 µM was found to be 4.79%. For `CN(C)C(=O)Cn1c(C2CC2)c(CN2CCOCC2)c2cccnc21`, the cytotoxicity at 10 µM is -3.99%. To `Cc1cnc(CC2COCCN(C(=O)c3cncnc3)C2)cn1` (stereo not drawn) belongs 0.187%; to `NC(=O)c1ccccc1Oc1cccc(C2CCCNC2)n1` (stereo not drawn), 5.19%. Take `CN1CC(=O)N(C2CCNC2)Cc2c(NC3CCCC3)ncnc21` (stereo not drawn): the cytotoxicity at 10 µM was 9.46%.

Turning to `Cc1ccc(C(=O)NCCS(=O)(=O)Cc2ccccc2)c(C)c1`, the cytotoxicity at 10 µM is -5.09%.

As for `O=C(NC1CCc2nccn2C1)c1ccc(OCC2CC2)nc1` (stereo not drawn), the cytotoxicity at 10 µM was 4.36%. `C1CCN(CCN2CCCCC2C2OCCO2)CC1` (stereo not drawn): the cytotoxicity at 10 µM came to 3.19%. In the case of `O=C(CCOCc1ccccc1)NS(=O)(=O)N1CCOc2ccccc21` it was 9.15%; in that of `CC(C)CNC(=O)c1ccc(NC(=O)NC(C)c2ccccn2)cc1` (stereo not drawn), 5.26%; in that of `CCCNC(=O)c1ccc(NC(=O)NC(C)c2ccccn2)cc1` (stereo not drawn), 9.15%.

Consider `CCc1cccnc1NCc1cnc(N2CCOCC2)nc1`, for which the cytotoxicity at 10 µM was found to be 1.03%. On to `NC(=O)CC1CCCN(c2cncc(SCc3ccccc3)n2)C1` (stereo not drawn), for which the cytotoxicity at 10 µM stood at 11%. In the case of `CCOC(=O)c1ccc(CNC(=O)c2ccc(Cl)cn2)o1` it was 6.72%; in that of `O=C(NCC1CC(=O)N(CCc2ccccc2)C1)c1c(F)cccc1F` (stereo not drawn), 9.52%.

With `CCCn1cc(NC(=O)c2ccc(NC(=O)NC3CC3)cc2)ccc1=O`, the cytotoxicity at 10 µM stood at 1.93%. To `CC(C)(O)CSCCNCc1ccc(Cl)c2cccnc12` belongs -8.87%; to `CCOCC(=O)Nc1cccc(Oc2ccccn2)c1`, -2.41%; to `CS(=O)(=O)CCOCCNc1ccc(C(F)(F)F)cc1C#N`, 2.31%.

Turning to `COc1cc(C(C)=O)ccc1SCC(=O)Nc1cc(C)n[nH]1`, the cytotoxicity at 10 µM amounted to 9.83%. To `CC(C)OCCSCc1nnc(-c2cccc(F)c2)o1` belongs 9.45%; to `CCOC(C)c1nc(Cn2cc(-n3cccc3)cn2)cs1` (stereo not drawn), 3.81%. For the compound `Cc1ncsc1CN(C)C(=O)C(CC(C)C)N1CCCCC1=O` (stereo not drawn), the cytotoxicity at 10 µM was found to be 3.28%. In the case of `CS(=O)(=O)NC(=O)CCc1cccc(OC2CCCC2)c1` it was -5.01%; in that of `COc1ccccc1S(=O)(=O)Nc1cnc(O)cc1C`, -13.2%. Take `COc1ccc(C(=O)NCCCC2(C3OCCO3)CCOCC2)cc1`: the cytotoxicity at 10 µM turned out to be 3.05%. In the case of `COc1ccccc1CNC(C)c1cnc2cc(C)nn2c1C` (stereo not drawn), the cytotoxicity at 10 µM is 8.32%. `Cc1cc(C(=O)N2CCCC2)ccc1NCCOCC(F)(F)F`: the cytotoxicity at 10 µM was 0.608%. On to `CN1CCN(Cc2cccc(NCc3ncc[nH]3)c2)CC1`, for which the cytotoxicity at 10 µM is -6.44%. On to `COCc1nc2n(n1)CCCC2Nc1nc(C2CC2)ns1` (stereo not drawn), for which the cytotoxicity at 10 µM is 17%.

For the compound `Cc1ccc(C(O)CNC(=O)NCc2nc(C)cs2)cc1` (stereo not drawn), the cytotoxicity at 10 µM is -13.3%. In the case of `Cn1cc(CC2CCN(C(=O)NCCc3cccc(O)c3)C2)cn1` (stereo not drawn), the cytotoxicity at 10 µM turned out to be 1.05%. In the case of `O=C([C@H]1CC[C@@H]2[C@@H](CCN2c2ncccn2)O1)N1CCCCO1` it was 6.46%. As for `O=C(Cc1ccc(F)cc1)N1CCn2cc(Cn3cncn3)nc2C1`, the cytotoxicity at 10 µM is -74%.

For `CC(=O)NCC(=O)N1CCN(Cc2cccnc2)c2ncccc2C1`, the cytotoxicity at 10 µM is -114%.

As to `COc1cc2nc(NCCN3CCNC3=O)cc(C)c2cc1OC`, the cytotoxicity at 10 µM was -0.454%. Take `Cc1nnc(SCCNC(=O)c2cc(S(N)(=O)=O)ccc2F)s1`: the cytotoxicity at 10 µM was -1.4%. Turning to `CCN(Cc1ccc2cccc(O)c2n1)CC1CCCO1` (stereo not drawn), the cytotoxicity at 10 µM was -4.02%. Turning to `CC(C)Cc1nc(CN2CCC3(CCCO3)CCC2=O)no1` (stereo not drawn), the cytotoxicity at 10 µM was found to be 1.95%. In the case of `Cc1cnc(NC(=O)c2cccc(CN(C)Cc3snnc3C)c2)s1` it was 16.3%; in that of `Cc1cccc(-c2cc(-c3c(C)nn(CCO)c3C)c(C#N)c(N)n2)c1`, 20.2%; in that of `COCC(=O)N1CCN(S(=O)(=O)c2cccs2)[C@H]2CS(=O)(=O)C[C@H]21`, 1.44%.

Take `CC(C)=CCN1CCNC(=O)C1CC(=O)N1CCc2sccc2C1` (stereo not drawn): the cytotoxicity at 10 µM came to 0.429%.

Turning to `CC(C)c1cc(NCC(O)c2ccccn2)n2nccc2n1` (stereo not drawn), the cytotoxicity at 10 µM came to 13%. Turning to `COCC(=O)N1CCCC(C(=O)N(C)CCn2ccnc2C)C1` (stereo not drawn), the cytotoxicity at 10 µM was found to be 0.707%. To `CCn1cc(CN(C)C(=O)C(c2ccccc2C)N(C)C)cn1` (stereo not drawn) belongs 0.0381%; to `O=C1CCCN1CCCNCc1cc(O)c2cccc(Cl)c2n1`, 4.05%. In the case of `O=C(c1ccc2c(c1)CCO2)N1CCN(c2ccc(Cl)cn2)CC1` it was 9.56%; in that of `CSCC[C@H](N)C(=O)N1CC(Oc2ccccc2C)C1`, 0.897%; in that of `COc1cccc(-c2cc(C(=O)NCCn3nc(C)nc3C)[nH]n2)c1`, -2.77%. In the case of `C[C@@H]1CN(CCC(=O)N(C)Cc2ccccc2)CC[C@@]1(O)C1CCC1`, the cytotoxicity at 10 µM came to 2.89%. Take `CS(=O)(=O)CCN1CCC2(CCCN(C3CCOCC3)C2=O)C1` (stereo not drawn): the cytotoxicity at 10 µM was -5.65%.

As to `COc1ncc(-c2nccn2CCN(C)C)cn1`, the cytotoxicity at 10 µM was -17.4%. Turning to `CC(=O)NC(C)CC(=O)NCc1cccnc1Oc1ccccc1C` (stereo not drawn), the cytotoxicity at 10 µM is 11.4%. Take `COc1cccc(N2CCN(C(=O)C(O)c3cccc(Cl)c3)CC2=O)c1` (stereo not drawn): the cytotoxicity at 10 µM was -11.2%.

As to `COCCCC1CCCN(C(=O)CCc2cc(O)no2)C1` (stereo not drawn), the cytotoxicity at 10 µM stood at 8.41%. To `COCCN1CCC(NCc2cc(F)ccc2F)C1` (stereo not drawn) belongs -21.9%; to `CC(=O)N(Cc1ncc(C(C)C)o1)C1CCN(CCn2cncn2)C1` (stereo not drawn), -11.3%; to `CN1CCCN(C(=O)NCc2cc(Br)cs2)CC1`, -16.7%. In the case of `Cc1ncc(C(=O)NCCNC(=O)Cc2cccc(F)c2)s1` it was -4.53%; in that of `Cc1nc(CN2CCCC(N(C)CCOCC(F)(F)F)C2)no1` (stereo not drawn), -4.92%; in that of `O=C(Nc1cnn(CCN2CCOCC2)c1)c1ccccc1Cl`, -5.81%. To `CC(Cn1ccnc1)NC(=O)N1CCN(Cc2ccco2)CC1` (stereo not drawn) belongs -2.07%; to `CC(C)OCCN1CCC(C(=O)c2cc(F)ccc2F)CC1`, -8.63%; to `CCc1nc2n(n1)CC(NCC(=O)Nc1oc(C)c(C)c1C#N)CC2` (stereo not drawn), -8.84%. In the case of `CCOc1ccnc(N2CCN(C(=O)c3ccoc3C)CC2)n1`, the cytotoxicity at 10 µM was -0.463%. Consider `Cc1ccc(-c2nc(CN3CCOC(Cn4cccn4)C3)no2)cc1` (stereo not drawn), for which the cytotoxicity at 10 µM was -8.93%. To `CCc1nc(CN(C(C)=O)C2CCN(Cc3csc(C)n3)C2)no1` (stereo not drawn) belongs -12.8%; to `COc1ncccc1CNC(=O)NCc1ccco1`, -12.8%.

As to `CC(C)C(=O)NC1CCCN(C(=O)c2cc3ccccc3cc2O)C1` (stereo not drawn), the cytotoxicity at 10 µM is -4.14%. To `CNc1cc2c(nn1)CCN(C(=O)c1cccc3c1OCO3)C2` belongs -10.6%.

As for `CC(C)c1ncc2c(n1)CN(Cc1cccc(OCC(N)=O)c1)CC2`, the cytotoxicity at 10 µM was -7.44%.

As to `COc1ccc(C(=O)N2CCC(Nc3cccnn3)CC2)c(OC)c1`, the cytotoxicity at 10 µM came out at 4.67%. For the compound `CCNC(c1ccc(OC)cc1)c1cccnc1` (stereo not drawn), the cytotoxicity at 10 µM is -3.54%.

Consider `COc1ccc(CNCc2c(C)nn(C)c2N2CCOCC2)cc1`, for which the cytotoxicity at 10 µM is -1.32%. In the case of `CN(C)C(=O)N1CCC2(CC1)NC(=O)c1ccccc12` it was -10.1%; in that of `Cc1nc(COC[C@]23COC[C@H]2CN(Cc2ccoc2)C3)cs1`, -19.2%. `N#Cc1ccc(C(=O)N2CC[C@H]3[C@H]2CCN3CC2CCOCC2)cc1`: the cytotoxicity at 10 µM is -5.19%. Turning to `Fc1cnc(N2CCO[C@H]3CN(CC4CCCC4)C[C@H]32)nc1`, the cytotoxicity at 10 µM is -9.39%.

Regarding `Cc1cc(N2CCN(C(=O)[C@@H]3C[C@H]4C=C[C@@H]3C4)CC2)nc2ccccc12`, the cytotoxicity at 10 µM was -5.71%.
